Env fusion inh: inhibitors of HIV-1 Env-driven cell-cell fusion, primary screen, HeLa-JRFL effector, CEM21 target cells, luciferase | inhibition, % at 12.3 µM | 360,000 tested, 1.1% active;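 active means mean replicate inhibition score of at least 50 and every replicate individually at or above 50; inconclusive means only one of the two criteria met; inactive means mean below 50 and not all replicates reaching 50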;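 further: 0% = plate neutral controls and 100% = maraviroc near 300 nM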
Cneo AK release: Cryptococcus neoformans cell lysis inducers, primary screen, AK release luminescence, single concentration. C. neoformans lysis, adenylate kinase release luminescence, 4 h; normalised: neutral wells 0, clomiphene wells 100. lysis activity, % at 15 µM. 360,000 tested, 0.2% active;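 active means mean lysis activity across replicates of at least 80%, whatever share of replicates individually reach that level; inactive means mean lysis activity below 80%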
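Material – log-phase Cryptococcus neoformans yeast cells · Input – 5 × 10^6 yeast cells/mL · Medium – fresh YPD growth medium · Doses – single compound concentration per well · Timing – static 4 h at 37 °C with compound, 1 h detection · Detection – adenylate kinase release luminescence · Read-out – signal increase indicating cell lysis · Control set – Clomiphene as positive lysis control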
Wnt bcat act: Wnt/beta-catenin pathway activators, primary screen, cell-based, plate reader, single point; Wnt/beta-catenin reporter cell assay, activator; activation, % at 9.35 µM; 300,000 tested, 1.2% active; AID 743398, 2014; in the data active means activation above about 30%, passing the limit was not always enough; inconclusive means no clear call, values can overlap the other calls;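 further: 0% = neutral control wells and 100% = positive control wells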
esBAF inh: Bmi1 luciferase reporter increase in mESCs, primary screen, esBAF inhibitor project, mouse ES cells, Bmi1 luciferase knock-in, single point; 24 h; 100% = twice the neutral-well signal; reporter increase, % at 12.5 µM; 350,000 tested, 2% active; AID 602393, 2012; in the data active means activation above about 40%; inconclusive means no clear call, values can overlap the other calls;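 further: 0% = median of the plate's neutral control wells and 100% = double that signal; a rise in the Bmi1 reporter signal indicates esBAF inhibition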
ERAP1 inh: human ERAP1 aminopeptidase inhibitors, primary screen, biochemical, single point, plate reader. Endoplasmic reticulum aminopeptidase 1 (Homo sapiens), Q9NZ08. recombinant ERAP1, Leu-AMC fluorescence, 60 min. inhibition, % at 10.7 µM. 340,000 tested, 0.15% active;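 active means mean replicate inhibition of at least 30%, or all replicates individually reaching that 30% level; inactive means mean below 30% and not every replicate reaching it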;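 further: 0% = neutral control wells and 100% = L-leucinethiol positive control wells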
Target sequence (Q9NZ08 whole entry, looked up): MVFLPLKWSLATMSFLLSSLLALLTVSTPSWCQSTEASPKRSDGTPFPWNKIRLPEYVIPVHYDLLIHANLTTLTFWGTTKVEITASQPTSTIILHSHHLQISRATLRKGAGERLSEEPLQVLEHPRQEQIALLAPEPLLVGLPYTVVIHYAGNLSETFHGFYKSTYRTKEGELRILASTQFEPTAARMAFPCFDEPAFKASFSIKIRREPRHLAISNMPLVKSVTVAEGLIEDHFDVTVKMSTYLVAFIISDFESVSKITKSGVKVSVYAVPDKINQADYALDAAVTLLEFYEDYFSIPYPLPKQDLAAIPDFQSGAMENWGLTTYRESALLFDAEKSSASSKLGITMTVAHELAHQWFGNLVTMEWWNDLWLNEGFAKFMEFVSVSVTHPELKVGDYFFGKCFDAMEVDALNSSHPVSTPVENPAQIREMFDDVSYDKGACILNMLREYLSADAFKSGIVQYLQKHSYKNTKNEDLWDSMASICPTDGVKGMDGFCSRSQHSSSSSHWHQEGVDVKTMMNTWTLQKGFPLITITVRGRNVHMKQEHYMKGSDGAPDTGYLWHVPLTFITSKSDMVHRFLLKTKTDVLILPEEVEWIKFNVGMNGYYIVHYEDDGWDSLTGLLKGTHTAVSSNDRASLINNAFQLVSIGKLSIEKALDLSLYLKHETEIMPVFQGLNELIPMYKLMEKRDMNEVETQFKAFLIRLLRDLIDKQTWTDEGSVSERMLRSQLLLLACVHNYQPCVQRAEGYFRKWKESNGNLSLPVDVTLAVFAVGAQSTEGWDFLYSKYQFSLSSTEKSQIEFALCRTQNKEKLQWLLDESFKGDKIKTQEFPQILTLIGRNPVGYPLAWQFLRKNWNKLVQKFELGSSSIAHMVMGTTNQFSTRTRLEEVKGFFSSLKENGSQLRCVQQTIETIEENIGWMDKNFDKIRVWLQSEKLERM
MITF act: activators of MITF-driven TRPM1 promoter reporter, primary screen, cell-based, SK-MEL-5, luciferase, single point; SK-MEL-5 TRPM1-promoter luciferase, 24 h; % of positive control, neutral wells = 0; activation, % at 12.5 µM; 300,000 tested, 0.75% active;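 active means mean activation of at least 80% with every replicate also reaching 80%; inconclusive means mean reaches 80% but some replicate falls short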;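 further: 0% = neutral control wells and 100% = parthenolide positive control wells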
Active calls of the source: *; [ ] = dose if it differs, or a comment. Compounds with a hit are over-represented: about 3.5% of the library has one in this group of screens.

Results for CN(C)/C=N/NC(=O)c1ccc(Cl)cc1 ?
Env fusion inh: 0; Cneo AK release: 8; Wnt bcat act: -2; ERAP1 inh: 0; MITF act: -7

Results for COC(=O)c1cccc(NC(=O)c2cccc(OC)c2)c1 ?
Env fusion inh: -79; Cneo AK release: -4; Wnt bcat act: 28; esBAF inh: 61*; MITF act: 53

What do the screens show for `O=C(Nc1ccc2ccccc2n1)c1ccccc1`?
Env fusion inh: -73; Cneo AK release: -3; Wnt bcat act: 18; esBAF inh: 1; ERAP1 inh: 2; MITF act: 29

Results for CCOC(=O)c1ccc(-c2ccc(C=O)o2)cc1 ?
Env fusion inh: -75; Wnt bcat act: 53*; esBAF inh: 54*; ERAP1 inh: -1; MITF act: 58

Results for O=C(C[C@H]1C=C[C@H](NS(=O)(=O)c2ccc(F)cc2)[C@@H](CO)O1)NCCN1CCCCC1 ?
Env fusion inh: -44[16.7 µM]; Cneo AK release: -3; esBAF inh: 3; ERAP1 inh: 1

How did CO[C@H]1CN(C)C(=O)c2cc(NC(=O)c3ccccc3F)ccc2OC[C@H](C)N(C(C)=O)C[C@H]1C do in these assays?
Env fusion inh: 4[16.7 µM]; Cneo AK release: 95*; esBAF inh: -15; ERAP1 inh: -5

What do the screens show for `Cc1ccc(C)c(/C=N/n2cc(-c3ccccc3)[nH]c2=S)c1`?
Env fusion inh: -1; Wnt bcat act: 0; ERAP1 inh: 4; MITF act: 3

How did CN(C)c1ccc(/C=C/c2ccc3ccccc3[n+]2C)cc1 do in these assays?
Cneo AK release: -4; Wnt bcat act: -16; esBAF inh: -65; MITF act: -87

Results for COC(=O)c1c(NC(=O)c2ccc(C)o2)sc2c1CCCCC2 ?
Env fusion inh: -70; Cneo AK release: -4; Wnt bcat act: 52*; esBAF inh: 63*

Results for CCOc1ccc(N/C(C)=C/C(=O)c2ccc3c(c2)OCCO3)cc1 ?
Env fusion inh: -12; Wnt bcat act: 47*; ERAP1 inh: 3; MITF act: 61

Results for CC(=O)N(C)C[C@@H]1Oc2ncc(C#CCC3CCCC3)cc2C(=O)N([C@H](C)CO)C[C@H]1C ?
Env fusion inh: 18[16.7 µM]; Cneo AK release: 3; esBAF inh: 7; ERAP1 inh: -2

Results for CNc1cc(-c2ccc(CC#N)cc2)ncn1 ?
Env fusion inh: -26; Cneo AK release: -1; Wnt bcat act: 3; esBAF inh: 50*; ERAP1 inh: 0

How did O=C(NNC(=S)Nc1ccc(Br)cc1)c1cccnc1 do in these assays?
Env fusion inh: -7; Cneo AK release: 0; Wnt bcat act: -1; ERAP1 inh: 1; MITF act: -1

What do the screens show for `CCOc1ccccc1NC(=O)Nc1ccc2c(c1)CCC2`?
Env fusion inh: -45; Cneo AK release: -3; Wnt bcat act: 15; esBAF inh: 48*; ERAP1 inh: 1; MITF act: 28

How did C[C@@H]1CN([C@H](C)CO)C(=O)c2cc(NS(=O)(=O)c3ccccc3)ccc2O[C@@H]1CN(C)C(=O)Nc1ccc(C(F)(F)F)cc1 do in these assays?
Env fusion inh: -9[16.7 µM]; esBAF inh: 2

How did O=C(N/N=C/c1ccc[nH]1)c1cc2ccccc2cc1O do in these assays?
Env fusion inh: -16; Cneo AK release: -1; Wnt bcat act: 8; esBAF inh: 53*; ERAP1 inh: 0; MITF act: 32

How did COc1ccc(S(=O)(=O)NNC(=O)C23CC4CC(CC(C4)C2)C3)cc1[N+](=O)[O-] do in these assays?
Env fusion inh: 76*; Wnt bcat act: -2; esBAF inh: -1; ERAP1 inh: 1; MITF act: 0

How did COC(=O)[C@@]1(C)[C@H]2C(=O)N(Cc3ccccc3)C(=O)[C@H]2[C@H]2CN=C(SCc3ccc(Cl)cc3)N21 do in these assays?
Env fusion inh: 79*; Cneo AK release: 1; Wnt bcat act: -1; esBAF inh: -5; ERAP1 inh: 1; MITF act: -4

Results for CCN1CCN(c2cc(C)c3cc(NC(=O)c4cc(OC)cc(OC)c4)ccc3n2)CC1 ?
Env fusion inh: -20; Cneo AK release: -2; Wnt bcat act: 32*; esBAF inh: 12; ERAP1 inh: 1; MITF act: 7

What do the screens show for `O=C(O)c1ccc(-n2ncc3c2/C(=C\c2cccc([N+](=O)[O-])c2)CC3)cc1`?
Env fusion inh: 14; Cneo AK release: 1; Wnt bcat act: 2; esBAF inh: 92*; ERAP1 inh: -4; MITF act: 113*

What do the screens show for `CNc1ccccc1-n1ccc(-c2ccccc2)n1`?
Cneo AK release: -1; esBAF inh: 60*; MITF act: 21

How did Cc1ccc2cc(C#N)c(NCCNC(=O)C3CC3)nc2c1C do in these assays?
Env fusion inh: 113*; Cneo AK release: 3; Wnt bcat act: 1; esBAF inh: 2; MITF act: -4

Results for O=C(N/N=C/c1ccc(F)cc1)c1ccc(Br)cc1 ?
Cneo AK release: 0; Wnt bcat act: 6; esBAF inh: 37; ERAP1 inh: 0; MITF act: 52

What do the screens show for `Cn1c(/C=C/c2ccc(Cl)cc2)nc2ccccc2c1=O`?
Env fusion inh: -21; Cneo AK release: -1; Wnt bcat act: 1; esBAF inh: 69*; ERAP1 inh: 4

What do the screens show for `CC(=O)N1Cc2cc(C(=O)NCc3cc(F)cc(F)c3)nc(-c3cccc(C4=CCCC4)c3)c2[C@H]1CCO`?
Env fusion inh: 27[16.7 µM]; ERAP1 inh: 1

What do the screens show for `O=C(N/N=C/c1ccccc1F)c1csc2c1CCCC2`?
Cneo AK release: -2; ERAP1 inh: 4; MITF act: 76

Results for CCCNC(=O)N1C[C@H]2[C@@H](c3ccccc31)[C@@H](CO)N2CC1CCCC1 ?
Cneo AK release: -6; esBAF inh: -4; ERAP1 inh: -1

What do the screens show for `C[C@H]1CCCCO[C@H](CN(C)C(=O)Nc2ccccc2)[C@@H](C)CN([C@@H](C)CO)C(=O)c2cc(NS(=O)(=O)c3ccc(F)cc3)ccc2O1`?
Env fusion inh: -65[16.7 µM]; Cneo AK release: 3; esBAF inh: 8

What do the screens show for `O=C(C[C@H]1CC[C@H]2NC[C@H](O)COC[C@@H]2O1)NCc1ccc2c(c1)OCO2`?
Env fusion inh: -1[16.7 µM]; Cneo AK release: 2; esBAF inh: 0

Results for CNC[C@H]1OCCCC[C@@H](C)Oc2ccc(N(C)C)cc2C(=O)N([C@@H](C)CO)C[C@H]1C ?
Env fusion inh: -4[16.7 µM]; Cneo AK release: 9; esBAF inh: -8; ERAP1 inh: 1

Screening results: PubChem BioAssay, Broad Institute
